Reference: article PMC8320079 (ACS Omega, 2021)
Values joined by “and” are separate entries in the source; they are usually repeats but may differ in a detail not shown here. Identical values can stand only once.

How the values were obtained:
[1] = system: peripheral blood mononuclear cells (PBMCs); test: MTT-based cell viability assay, normal cells; settings: for IC50: PBMCs (normal cells), 24 h, mean ± S.D.
Procedure, shortened: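 Nontumorigenic PBMCs were exposed 24 h to test compound at 0 and 0.01–400 μM in PBS (pH 7.4), using the same culture and dosing conditions as the tumour lines. MTT formazan was read at 570 nm. Percent cytotoxicity was plotted against log concentration, and IC50 taken from a nonlinear fit (bottom and top asymptotes, centre, Hill slope). Cisplatin reference; mean ± S.D.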

[2] = system: Dalton's lymphoma (DL) cells; test: MTT-based cell viability assay, DL cells; settings: for SI PBMC/DL: selectivity index IC50 (PBMC)/IC50 (DL); for IC50: DL cells, MTT, 24 h, mean ± S.D.
Procedure, shortened: (§1)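 Test compound dilutions in PBS (pH 7.4), 0 and 0.01–100 μM, applied for 24 h. DL cells were grown in RPMI-1640 with 10% FBS and antibiotics at 37 °C, 5% CO2, and subcultured at 80% confluency. Formazan was read at 570 nm. IC50 came from a four-parameter nonlinear fit of % cytotoxicity versus log concentration. Cisplatin reference; mean ± S.D., n = 3. SI = IC50(PBMC)/IC50(DL or EAC); PBMCs were tested at 0.01–400 μM.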

[3] = system: Ehrlich ascites carcinoma (EAC) cells; test: MTT-based cell viability assay, EAC cells; settings: for SI PBMC/EAC: selectivity index IC50 (PBMC)/IC50 (EAC); for IC50: EAC cells, MTT, 24 h, mean ± S.D.
Procedure, shortened: as §1

[4] = system: EAC cell line; test: Apoptosis, AO/EB dual staining, EAC cells; format: cell-based; settings: 24 h
Procedure, shortened: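 Cells (1 × 10^6) exposed 24 h to test compound at 0.01, 0.1, 0.5, 1, 5 and 10 μM; washed twice with PBS (pH 7.4); stained 5 min in a dark cold room with acridine orange and ethidium bromide, 100 μg/mL each in PBS. Fluorescence microscopy in three replicates, about 1000 cells counted per group; orange/red nuclei scored as apoptotic (%). Cisplatin reference; mean ± S.D., n = 3, one-way ANOVA.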

[5] = DMSO-d6 stability study by 31P{1H} and 1H NMR; format: physicochemical; settings: for stability over time in DMSO-d6: 31P{1H} and 1H NMR at time intervals over 6 h
[6] = system: DL cell line; test: Apoptosis, AO/EB dual staining, DL cells; format: cell-based; settings: 24 h
[7] = Solubility noted as property of the isolated complex; format: physicochemical; settings: qualitative

Row | Compound | IC50 [1] [µM] | SI PBMC/DL [2] | SI PBMC/EAC [3] | cytotoxicity in normal cells, in words ([1]; PBMCs) | apoptosis-inducing ability [4] | IC50 [2] [µM] | IC50 [3] [µM] | stability over time in DMSO-d6 [5] | stability in DMSO (properties line of the synthesis) [5] | apoptosis-inducing ability [6] | solubility in DMSO [7]
1 | Cc1ccc(C(C)C)cc1.[Cl][Os-]([Cl])[P+](c1ccccc1)(c1ccccc1)c1ccccc1 [Compound 3, [OsCl2(η^6-p-cymene)(PPh3)]] | 149.9 ± 1.2 | 1.33 | 1.22 | – | – | – | – | – | – | – | –
2 | Cc1ccc(C(C)C)cc1.[Cl][Ge-]([Cl])[Cl].[Cl][Os-]1[P+](c2ccccc2)(c2ccccc2)C[P+]1(c1ccccc1)c1ccccc1 [Compound 8, [OsCl(η^6-p-cymene)(κ^2-dppm)]^+GeCl3^–] | 161 ± 2.8 | 19.42 | 8.86 | negligible cytotoxicity | inducing apoptotic cell death | 8.3 ± 0.05 | 18.2 ± 0.05 | some decomposition of the complex occurs | somewhat stable in DMSO | stronger apoptosis-inducing ability than the rest of the tested compounds | sparingly soluble
3 | Cc1ccc(C(C)C)cc1.[Cl][Os-]1[P+](c2ccccc2)(c2ccccc2)C[P+]1(c1ccccc1)c1ccccc1.[Cl][Sn-]([Cl])[Cl] [Compound 10, [OsCl(η^6-p-cymene)(κ^2-dppm)]^+SnCl3^–] | 145 ± 1.8 | 9.18 | 6.78 | – | – | 15.8 ± 0.05 | 21.4 ± 0.57 | stable in DMSO-d6 for as long as 6 h | stable in DMSO | – | readily soluble
4 | N.N.[Cl][Pt][Cl] [cisplatin, reference compound] | 15.04 ± 0.05 | 79.2 and 79.15 | 40.64 | – | – | 0.19 ± 0.07 | 0.37 ± 0.1 | – | – | – | –
5 | [OsCl(η^6-p-cymene)(PPh3)(GeCl3)] [Compound 7] | 397.6 ± 3.5 | 4.28 | 3.83 | – | – | 93 ± 2.8 | – | somewhat less stable in DMSO-d6 | unstable in DMSO | – | sparingly soluble
6 | [OsCl(η^6-p-cymene)(PPh3)(SnCl3)] [Compound 11] | – | 6.72 | 4.90 | – | – | 63.7 ± 1.3 | 87.3 ± 1.6 | – | – | – | soluble in DMSO
